pKi: −log10 of the molar value. The source made the active and inactive calls. The calls are words filed in the database; no cut-off is given here.
Experiments:
[1] = Antiplatelet activity in human platelet rich plasma assessed as inhibition of PGE2/collagen-induced aggregation preincubated at 100 nM after 10 mins by light transmission aggregometry; format: functional
How it was run: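 Human platelet-rich plasma preincubated 10 min with ligand at 100 nM. Aggregation then triggered by collagen 0.25 μg/mL plus PGE2 1 μM. Read by light transmission aggregometry against unspiked PRP.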

[2] = biological target: T1, Prostaglandin E2 receptor EP3 subtype (Homo sapiens, UniProt P43115); experiment: Displacement of [3H]PGE2 from human EP3R expressed in chem1 cells after 2hrs by beta counting; format: cell-based
T1 sequence (P43115 whole entry): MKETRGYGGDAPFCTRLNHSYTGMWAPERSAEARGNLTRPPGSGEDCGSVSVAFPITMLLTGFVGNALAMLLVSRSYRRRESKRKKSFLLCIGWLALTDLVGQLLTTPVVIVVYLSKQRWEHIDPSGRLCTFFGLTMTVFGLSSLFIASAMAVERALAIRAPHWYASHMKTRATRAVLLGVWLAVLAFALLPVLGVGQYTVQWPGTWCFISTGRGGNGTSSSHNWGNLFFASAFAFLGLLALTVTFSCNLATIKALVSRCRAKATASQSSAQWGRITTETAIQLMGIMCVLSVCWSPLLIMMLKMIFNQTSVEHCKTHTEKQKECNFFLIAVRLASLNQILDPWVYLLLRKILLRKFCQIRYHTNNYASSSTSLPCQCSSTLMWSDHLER
How it was run: (§1)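 Radioligand competition binding with [3H]PGE2 on recombinant human EP1, EP2, EP3 or EP4 receptor membrane preparations (ChemiSCREEN). Ki reported ± SEM.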

[3] = biological target: Prostaglandin E2 receptor EP2 subtype (Homo sapiens, UniProt P43116); experiment: Displacement of [3H]PGE2 from human EP2R expressed in chem1 cells after 2hrs by beta counting; format: cell-based; how it was run: as §1
Sequence of Prostaglandin E2 receptor EP2 subtype (P43116 whole entry): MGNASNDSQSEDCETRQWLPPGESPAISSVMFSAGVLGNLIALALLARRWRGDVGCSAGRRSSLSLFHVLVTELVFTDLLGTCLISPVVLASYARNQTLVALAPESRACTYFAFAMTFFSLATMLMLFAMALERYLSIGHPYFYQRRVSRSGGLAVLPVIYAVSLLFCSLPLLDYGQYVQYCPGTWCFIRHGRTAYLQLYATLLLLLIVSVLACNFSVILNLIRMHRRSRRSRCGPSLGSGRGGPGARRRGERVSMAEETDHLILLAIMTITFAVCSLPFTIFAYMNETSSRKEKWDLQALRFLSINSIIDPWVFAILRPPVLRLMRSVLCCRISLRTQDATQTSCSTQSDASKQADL

[4] = biological target: T2, Prostaglandin E2 receptor EP1 subtype (Homo sapiens, UniProt P34995); experiment: Displacement of [3H]PGE2 from human EP1R expressed in chem1 cells after 2hrs by beta counting; format: cell-based; how it was run: as §1
T2 sequence (P34995 whole entry): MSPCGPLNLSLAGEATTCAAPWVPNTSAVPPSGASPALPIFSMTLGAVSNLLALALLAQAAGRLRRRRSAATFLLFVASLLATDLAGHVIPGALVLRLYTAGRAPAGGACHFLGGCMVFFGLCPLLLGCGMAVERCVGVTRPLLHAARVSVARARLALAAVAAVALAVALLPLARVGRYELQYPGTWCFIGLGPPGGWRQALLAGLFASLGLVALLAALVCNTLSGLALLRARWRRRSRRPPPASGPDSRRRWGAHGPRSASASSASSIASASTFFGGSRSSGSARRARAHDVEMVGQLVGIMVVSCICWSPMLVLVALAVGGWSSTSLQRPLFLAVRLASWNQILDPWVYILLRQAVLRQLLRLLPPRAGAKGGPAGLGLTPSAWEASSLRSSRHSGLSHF

[5] = biological target: Prostaglandin E2 receptor EP4 subtype (Homo sapiens, UniProt P35408); experiment: Displacement of [3H]PGE2 from human EP4R expressed in chem1 cells after 2hrs by beta counting; format: cell-based; how it was run: as §1
Sequence of Prostaglandin E2 receptor EP4 subtype (P35408 whole entry): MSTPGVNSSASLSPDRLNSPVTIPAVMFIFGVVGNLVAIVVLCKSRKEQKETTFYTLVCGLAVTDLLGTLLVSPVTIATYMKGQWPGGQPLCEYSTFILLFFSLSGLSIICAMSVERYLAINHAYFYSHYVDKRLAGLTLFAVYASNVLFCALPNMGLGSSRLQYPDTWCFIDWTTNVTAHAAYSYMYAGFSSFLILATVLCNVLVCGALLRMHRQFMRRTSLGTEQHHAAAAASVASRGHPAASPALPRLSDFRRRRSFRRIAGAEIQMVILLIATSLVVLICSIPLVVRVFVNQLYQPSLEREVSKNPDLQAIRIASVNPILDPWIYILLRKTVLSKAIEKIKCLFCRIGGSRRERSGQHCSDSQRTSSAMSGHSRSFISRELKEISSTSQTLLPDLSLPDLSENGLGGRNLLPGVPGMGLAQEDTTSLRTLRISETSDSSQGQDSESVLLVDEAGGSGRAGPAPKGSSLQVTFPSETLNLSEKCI

[6] = biological target: T3, Prostaglandin E2 receptor EP3 subtype (Homo sapiens) (UniProt P43115); experiment: Binding affinity to EP3R in human brain cerebral cortex at 1 uM after 1 hr by fluorescence imaging; format: tissue-based
T3 sequence (whole entry): T1 sequence (P43115 whole entry)
How it was run: (§2)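 Human cerebral cortex and globus pallidus sections incubated 1 h with 1 μM red pyryllium ligand. For displacement, 100 μM competitor was added. Imaged by confocal fluorescence microscopy.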

[7] = biological target: T3, Prostaglandin E2 receptor EP3 subtype (Homo sapiens); experiment: Binding affinity to EP3R in human HT-29 cells cultured in absence of FBS at 300 nM after 24 hrs by fluorescence microscopy; format: cell-based
How it was run: (§3)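 HT-29 colon adenocarcinoma cells. EP3R expression induced by 72 h FBS withdrawal; FBS-cultured cells served as control. Ligand incubated 1 h, or 24 h for the longer time point. Blue-emitting ligands used at 3 μM with propidium iodide counterstain. Red ligand used at 300 nM with DAPI nuclear stain. For displacement, ligand was followed by 3-fold excess competitor (9 μM or 900 nM) for 1 h. Read by confocal microscopy.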

[8] = biological target: T3, Prostaglandin E2 receptor EP3 subtype (Homo sapiens); experiment: Binding affinity to EP3R in human platelet at 1 uM after 1 hr by fluorescence imaging
How it was run: (§4)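 Fixed human platelets on flow-chamber slides incubated 1 h with 1 μM red fluorescent ligand. For displacement, 1 mM competitor was added. Read by fluorescence imaging.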

[9] = biological target: T3, Prostaglandin E2 receptor EP3 subtype (Homo sapiens); experiment: Binding affinity to EP3R in human HT-29 cells cultured in absence of FBS at 300 nM after 1 hr by fluorescence microscopy in presence of 3-fold excess of (E)-3-(2-((E)-3-(4-(Benzyloxy)-3- methoxyphenyl)prop-1-enyl)phenyl)acrylic acid; format: cell-based; how it was run: as §3
[10] = biological target: T3, Prostaglandin E2 receptor EP3 subtype (Homo sapiens); experiment: Binding affinity to EP3R in human platelet rich plasma preincubated at 5 uM for 10 mins by FACS analysis
How it was run: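 Human platelet-rich plasma preincubated 10 min with 5 μM red fluorescent ligand. Analysed by flow cytometry (FACS) in the red channel against untreated PRP. Scatter cloud inspected as a check on platelet activation.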

[11] = biological target: T3, Prostaglandin E2 receptor EP3 subtype (Homo sapiens); experiment: Induction of EP3R-mediated platelet activation in human platelet rich plasma at 5 uM after 10 mins by FACS analysis
[12] = biological target: T3, Prostaglandin E2 receptor EP3 subtype (Homo sapiens); experiment: Binding affinity to EP3R in human brain globus pallidus at 1 uM after 1 hr by fluorescence imaging in presence of 100-fold excess of (E)-3-(2-((E)-3-(4-(Benzyloxy)-3- methoxyphenyl)prop-1-enyl)phenyl)acrylic acid; format: tissue-based; how it was run: as §2
[13] = biological target: T3, Prostaglandin E2 receptor EP3 subtype (Homo sapiens); experiment: Binding affinity to EP3R in human HT-29 cells cultured in absence of FBS at 300 nM after 1 hr by fluorescence microscopy; format: cell-based; how it was run: as §3
Kidney = experiment: Drug uptake in EP3R-/- mouse kidney at 1 uM after 1 hr by fluorescence imaging; format: ADME, tissue-based
How it was run: (§5)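 Kidney tissue from C57Bl6 wild-type and EP3−/− mice incubated 1 h with 1 μM red pyryllium-labelled ligand. Imaged by confocal laser scanning fluorescence microscopy. Renal artery autofluorescence recorded separately.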

[14] = biological target: T3, Prostaglandin E2 receptor EP3 subtype (Homo sapiens); experiment: Binding affinity to EP3R in human platelet at 1 uM after 1 hr by fluorescence imaging in presence of 1 mM (E)-3-(2-((E)-3-(4-(Benzyloxy)-3- methoxyphenyl)prop-1-enyl)phenyl)acrylic acid; how it was run: as §4
[15] = biological target: T3, Prostaglandin E2 receptor EP3 subtype (Homo sapiens); experiment: Binding affinity to EP3R in human brain globus pallidus at 1 uM after 1 hr by fluorescence imaging; format: tissue-based; how it was run: as §2
[16] = biological target: T3, Prostaglandin E2 receptor EP3 subtype (Homo sapiens); experiment: Binding affinity to EP3R in human brain cerebral cortex at 1 uM after 1 hr by fluorescence imaging in presence of 100-fold excess of (E)-3-(2-((E)-3-(4-(Benzyloxy)-3- methoxyphenyl)prop-1-enyl)phenyl)acrylic acid; format: tissue-based; how it was run: as §2
[17] = biological target: T4, Prostaglandin E2 receptor EP3 subtype (Mus musculus) (UniProt P30557); experiment: Binding affinity to EP3R in C57bl6 mouse kidney arterial smooth muscle cells at 1 uM after 1 hr by fluorescence imaging; how it was run: as §5
T4 sequence (whole entry): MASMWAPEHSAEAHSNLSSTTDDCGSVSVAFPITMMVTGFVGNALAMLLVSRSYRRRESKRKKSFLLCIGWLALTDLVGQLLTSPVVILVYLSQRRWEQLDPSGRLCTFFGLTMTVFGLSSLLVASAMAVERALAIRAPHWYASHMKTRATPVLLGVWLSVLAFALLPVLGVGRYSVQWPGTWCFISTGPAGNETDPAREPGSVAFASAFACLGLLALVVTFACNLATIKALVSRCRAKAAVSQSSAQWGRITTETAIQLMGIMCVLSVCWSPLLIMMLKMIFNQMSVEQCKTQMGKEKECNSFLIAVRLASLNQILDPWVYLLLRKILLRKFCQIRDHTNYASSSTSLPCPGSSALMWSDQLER

[18] = biological target: T3, Prostaglandin E2 receptor EP3 subtype (Homo sapiens); experiment: Induction of EP3R internalization in human HT-29 cells cultured in absence of FBS at 300 nM after 24 hrs by fluorescence microscopy; format: cell-based; how it was run: as §3
[19] = biological target: T4, Prostaglandin E2 receptor EP3 subtype (Mus musculus); experiment: Binding affinity to EP3R in C57bl6 mouse cortical collecting tubuli epithelial cells at 1 uM after 1 hr by fluorescence imaging; format: cell-based; details: Epithelial cell; how it was run: as §5
[20] = biological target: T3, Prostaglandin E2 receptor EP3 subtype (Homo sapiens); experiment: Binding affinity to EP3R in human HT-29 cytoplasm at 3 uM measured 72 hrs post FBS withdrawal by fluorescence microscopy; how it was run: as §3
[21] = biological target: T3, Prostaglandin E2 receptor EP3 subtype (Homo sapiens); experiment: Binding affinity to EP3R in human HT-29 cells cultured in absence of FBS at 3 uM after 1 hr by fluorescence microscopy in presence of 3-fold excess of (E)-3-(2-((E)-3-(4-(Benzyloxy)-3- methoxyphenyl)prop-1-enyl)phenyl)acrylic acid; format: cell-based; how it was run: as §3

pKi [2] | pKi [3] | pKi [4] | pKi [5] | Activity [20] [%] | SMILES | inhibition at 0.1 µM [1] [%] | other results
5.90 | – | – | – | – | COc1cc(C/C=C/c2ccccc2/C=C/C(=O)O)ccc1OCCNC(=S)Nc1ccc(C(=O)O)c(-c2c3ccc(=O)cc-3oc3cc(O)ccc23)c1 | 40 | –
6.17 | – | – | – | – | COc1cc(C/C=C/c2ccccc2/C=C/C(=O)O)ccc1OCCNC(=S)Nc1ccc(-c2c3ccc(=O)cc-3oc3cc(O)ccc23)c(C(=O)O)c1 | 40 | –
– | 5.76 | 3.82 | 5.20 | – | COc1cc(C/C=C/c2ccccc2/C=C/C(=O)O)ccc1OCc1ccccc1 | 40 | –
6.87 | 5.53 | 4.16 | 6.04 | – | COc1cc(C/C=C/c2ccccc2/C=C/C(=O)O)ccc1OCC[n+]1c(C)cc(/C=C/C=C/c2ccc(N(C)C)cc2)cc1C.F[B-](F)(F)F | 40 | Activity [6]: Active; Activity [7]: Active; Activity [8]: Active; Activity [9]: inactive; Activity [10]: 50%; Activity [11]: inactive; Activity [12]: inactive; Activity [13]: Active; Drug uptake (Kidney): Not Active; Activity [14]: inactive; Activity [15]: Active; Activity [16]: inactive; Activity [17]: Active; Activity [18]: inactive; Activity [19]: Active
– | 5.62 | 5.61 | 5.37 | – | COc1cc(C/C=C/c2ccccc2/C=C/C(=O)NS(=O)(=O)c2cccs2)ccc1OCc1ccccc1 | 40 | –
5.82 | – | – | – | – | COc1cc(C/C=C/c2ccccc2/C=C/C(=O)O)ccc1OCCN | 40 | –
7.63 | – | – | – | 60 | COc1cc(C/C=C/c2ccccc2/C=C/C(=O)O)ccc1OCCNc1ccc([N+](=O)[O-])cc1[N+](=O)[O-] | 40 | –
6.66 | – | – | – | – | COc1cc(C/C=C/c2ccccc2/C=C/C(=O)O)ccc1OCC[n+]1c(C)cc(/C=C/c2ccc(N(C)C)cc2)cc1C | 40 | –
7.59 | 4.97 | 4.69 | 5.02 | 55 | COc1cc(C/C=C/c2ccccc2/C=C/C(=O)NS(=O)(=O)c2cccs2)ccc1OCCn1cc2ccccc2c1C#N | 40 | –
7.74 | 5.37 | 4.80 | 5.50 | 58 | COc1cc(C/C=C/c2ccccc2/C=C/C(=O)O)ccc1OCCn1cc2ccccc2c1C#N | 40 | Activity [21]: inactive

Reference: ChEMBL document CHEMBL2163225, “Fluorescent Human EP3 Receptor Antagonists” (ACS Med Chem Lett, 2012)
